From ChEMBL document CHEMBL1128294, “Farnesyl derivatives of rigid carboxylic acids-inhibitors of ras-dependent cell growth” (J Med Chem, 1995) come the findings set out here.

Assay [1] deals with Protein-S-isoprenylcysteine O-methyltransferase (Rattus norvegicus) (UniProt Q9WVM4). The assay can be described thus: In vitro inhibition of Prenylated protein methyltransferase of rat brain cerebellar synaptosomes was assessed from the amount of [3H]-methyl esters formed in 15 min. In kind it is subcellular. In short, it runs like this:
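Compounds at 150 μM final were tested as methyl acceptors. Enzyme source was rat brain cerebellar synaptosomes (100 μg protein) with 25 μM [methyl-3H]AdoMet ([…]) as methyl donor. Read-out was [3H]methyl esters formed in 15 min, in quadruplicate, ±SEM. Detection limit about 3 pmol.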

The test system of assay [2] is EJ. Nature of the assay: Effective concentration required for 50% inhibition of growth of human Ha-ras-transformed rat 1 (EJ)cells; not active at 200 uM. In kind it is functional, cell-based. In short, it runs like this: (§1)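 Ha-ras-transformed Rat1 (EJ) cells grown in DMEM/10% FCS with compound in 0.1% DMSO (vehicle controls 0.1% DMSO), 7-day cultures. Cell number by direct counting gives dose–response curves, and EC50 is the concentration giving 50% growth inhibition. Means of three to five determinations ±SD.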

The subject of assay [3] is EJ. The assay can be described thus: The highest nontoxic concentration for human Ha-ras-transformed rat 1 (EJ) cells was determined by MTT staining method. In kind it is functional. Summed up:
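EJ (Ha-ras-transformed Rat1) cultures treated with compound were stained with MTT to detect live cells, with trypan blue also used to detect dead cells. The value reported is the highest concentration without toxicity.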

The target in assay [4] is Protein-S-isoprenylcysteine O-methyltransferase (Rattus norvegicus, UniProt Q9WVM4). The assay can be described thus: Ability to inhibit prenylated protein methyltransferase (PPMTase) in cell free systems. In short, it runs like this: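 PPMTase source: rat cerebellum synaptosomal membranes (100 μg protein). Substrate 50 μM AFC with 25 μM [methyl-3H]AdoMet, 37 °C for 15 min, with and without a range of inhibitor concentrations, run in duplicate. Activity with drug is expressed as percent of activity without drug, and Ki is derived from the inhibition curves.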
Protein-S-isoprenylcysteine O-methyltransferase, sequence (Q9WVM4 whole entry): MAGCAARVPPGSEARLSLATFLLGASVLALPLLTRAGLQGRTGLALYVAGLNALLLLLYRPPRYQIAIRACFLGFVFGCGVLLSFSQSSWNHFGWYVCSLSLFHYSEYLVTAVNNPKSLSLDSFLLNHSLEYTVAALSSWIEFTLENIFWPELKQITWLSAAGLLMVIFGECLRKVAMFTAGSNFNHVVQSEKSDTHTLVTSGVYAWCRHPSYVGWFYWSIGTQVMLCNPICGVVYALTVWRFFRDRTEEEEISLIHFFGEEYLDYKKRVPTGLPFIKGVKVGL

Assay [5] deals with EJ. The assay can be described thus: Effective concentration required for 50% inhibition of growth of human Ha-ras-transformed rat 1 (EJ)cells. The class given is functional, cell-based. In short, it runs like this:
as §1

Protein-S-isoprenylcysteine O-methyltransferase (Rattus norvegicus), sequence (Q9WVM4 whole entry): as above

What is called EC50 is the concentration needed to bring the measured effect to its halfway point. A lower EC50 goes with higher potency in that assay. The term Ki denotes a dissociation constant, usually derived from enzyme kinetics or from competition with a known ligand. Lower therefore signals a stronger hold on the target. For the molecule `CC(C)=CCC/C(C)=C/CC/C(C)=C/CSc1ccc(N)cc1C(=O)O`, the Amount formed in assay [1] amounted to 0.89 pmol. The 50% effective concentration (EC50) result in the assay on EJ [2] is “Not Active”. In addition, in the assay on EJ [3], the Cytotoxic endpoint is 25 µM. In addition, the Ki in assay [4] was 72.8 µM.

In assay [1], `CC(=O)N(C/C=C(\C)CC/C=C(\C)CCC=C(C)C)C(CS)C(=O)O` (stereo not drawn) registered an Amount formed of 52.5 pmol.

`CCC(=O)SC/C=C(\C)CC/C=C(\C)CCC=C(C)C`: in assay [1], the Amount formed is 26.3 pmol.

Regarding `CC(C)=CCC/C(C)=C/CC/C(C)=C/CNc1ccc(Cl)c(C(=O)O)c1`, in the assay on EJ [5], the EC50 turned out to be 30.8 µM. This molecule also gave an Amount formed in assay [1] of 0.37 pmol. The molecule also showed a Cytotoxic endpoint with EJ [3] of 200 µM. The molecule also gave a Ki in assay [4] of 8 µM.

In the assay with EJ [5], `CC(C)=CCC/C(C)=C/CC/C(C)=C/CSc1ncccc1C(=O)O` yielded an EC50 of 126 µM. In assay [1], this molecule had an Amount formed of 0.73 pmol. Also, in the assay with EJ [3], the Cytotoxic endpoint amounted to 200 µM. The same molecule registered a Ki in assay [4] of 14.9 µM.

In the case of `CC(C)=CCC/C(C)=C/CC/C(C)=C/CSc1ccccc1C(=O)O` [SALIRASIB], the EC50 in the assay with EJ [5] came out at 7.5 µM. For the same molecule, the Amount formed in assay [1] was found to be 0.76 pmol. In the assay on EJ [3], the Cytotoxic endpoint was found to be 200 µM. In assay [4], this molecule returned a Ki of 2.8 µM.
